Experimental findings from ChEMBL document CHEMBL4385596, “Fragment-Based Discovery of a Qualified Hit Targeting the Latency-Associated Nuclear Antigen of the Oncogenic Kaposi's Sarcoma-Associated Herpesvirus/Human Herpesvirus 8” (J Med Chem, 2019) are described below.

In assay [1] the target is T1, ORF 73 (Human herpesvirus 8, UniProt O40947). The assay can be described thus: Inhibition of fluorescent labelled LBS2 DNA binding to human herpesvirus 8 C-terminal His-tagged LANA oligomerization deficient mutant DBD (1008 to 1146 residues) expressed in Escherichia coli BL21 (DE3) preincubated for 60 mins followed by fluorescent labelled LBS2 addition and measured after 90 mins by fluorescence polarization assay. The arrangement: species or system Human gammaherpesvirus 8. The conditions noted are these: read-out: IC50. In a few lines: (§1)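 FP competition assay. His-tagged LANA DBD mutant (200 nM final) pre-incubated with serially varied compound for 60 min. Fluorescein-labelled LBS1, LBS2 or LBS3 (10 nM final) then added and incubated 90 min. Buffer was 10 mM HEPES, 150 mM NaCl, 0.005% Tween20 with 5% DMSO. Read at excitation 485 nm, emission 520 nm. Duplicates in two independent experiments. Runs without LANA checked for interference. IC50 derived from dose-response.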
For orientation: In fluorescence polarisation assays a small probe gives low polarisation when free and higher when bound to something large.

Assay [2] has as its target T1, ORF 73. Nature of the assay: Inhibition of fluorescent labelled LBS1 DNA binding to human herpesvirus 8 C-terminal His-tagged LANA oligomerization deficient mutant DBD (1008 to 1146 residues) expressed in Escherichia coli BL21 (DE3) preincubated for 60 mins followed by fluorescent labelled LBS2 addition and measured after 90 mins by fluorescence polarization assay. The arrangement: species or system Human gammaherpesvirus 8. The gist of the method: as §1

Assay [3] has as its target T1, ORF 73. Nature of the assay: Inhibition of fluorescent labelled LBS3 DNA binding to human herpesvirus 8 C-terminal His-tagged LANA oligomerization deficient mutant DBD (1008 to 1146 residues) expressed in Escherichia coli BL21 (DE3) preincubated for 60 mins followed by fluorescent labelled LBS2 addition and measured after 90 mins by fluorescence polarization assay. The arrangement: species or system Human gammaherpesvirus 8. The gist of the method: as §1

Assay [4] has as its system ORF 73 (Human herpesvirus 8), O40947 [UNDEFINED MUTATION]. The assay can be described thus: Inhibition of 5'-Dy682-labelled LBS1 DNA binding to human herpesvirus 8 C-terminal His-tagged LANA oligomerization deficient mutant DBD (1008 to 1146 residues) expressed in Escherichia coli BL21 (DE3) at 500 uM preincubated for 1 hr followed by 5'-Dy682-labelled LBS1 DNA addition and measured after 30 mins by electrophoretic mobility shift assay. The conditions noted are these: Human gammaherpesvirus 8. In a few lines: (§2)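 Native-gel EMSA. LANA DBD mutant (200 nM final) pre-incubated with compound for 1 h at RT in the dark, then Dy-682-labelled LBS1 probe (20 nM) added. Complex and free-probe band intensities normalised to 0–100% inhibition. Run in duplicate; purified GST served as control.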
(In EMSA bound probe runs differently from free probe, usually more slowly.)

Assay [5] shares this test system. Nature of the assay: Inhibition of 5'-Dy682-labelled LBS1/LBS2 DNA binding to human herpesvirus 8 C-terminal His-tagged LANA oligomerization deficient mutant DBD (1008 to 1146 residues) expressed in Escherichia coli BL21 (DE3) at 500 uM preincubated for 1 hr followed by 5'-Dy682-labelled LBS1 DNA addition and measured after 30 mins by electrophoretic mobility shift assay. The conditions noted are these: Human gammaherpesvirus 8. The gist of the method: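 Native-gel EMSA with a longer Dy-682-labelled probe carrying both LBS1 and LBS2 (20 nM). LANA DBD mutant (200 nM) pre-incubated with compound (500 µM) for 1 h at RT in the dark. Buffer was Tris-HCl pH 7.5 with KCl, MgCl2, DTT, EDTA, glycerol, Tween20, BSA and poly(dI-dC). Band intensities normalised to percent inhibition. Run in duplicate; GST served as control.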

Assay [6] is described as follows: Binding affinity to fluorescent labelled LBS2 DNA (unknown origin) by fluorescence polarization assay. In a few lines:
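Fixed concentration of His-tagged oligomerization-deficient LANA DBD mutant (aa1008-1146, 200 nM final) was pre-incubated 60 min with compound. Fluorescein-labelled LBS2 (10 nM final) was then added and incubated 90 min. Buffer was 10 mM HEPES, 150 mM NaCl, 0.005% Tween20, 5% DMSO. Polarization was read at ex 485/em 520 nm. Runs were done with and without LANA to exclude DNA or quenching interference. Duplicates, two independent experiments.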

The test system of assay [7] is ORF 73 (Human herpesvirus 8), O40947 [UNDEFINED MUTATION]. Nature of the assay: Inhibition of fluorescent labelled LBS2 DNA binding to human herpesvirus 8 C-terminal His-tagged LANA oligomerization deficient mutant DBD (1008 to 1146 residues) expressed in Escherichia coli BL21 (DE3) at 500 uM preincubated for 60 mins followed by fluorescent labelled LBS2 addition and measured after 90 mins by fluorescence polarization assay relative to control. The conditions noted are these: Human gammaherpesvirus 8. In a few lines: (§3)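 Single-concentration FP competition assay (1 mM or 500 µM compound). LANA DBD mutant (200 nM final) pre-incubated with compound for 60 min, then fluorescein-labelled LBS2 (10 nM final) added and incubated 90 min. Buffer was HEPES/NaCl/Tween20 with 5% DMSO. Read at excitation 485 nm, emission 520 nm. Percent inhibition from duplicates in two independent experiments.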

The test system is the same in assay [8]. The assay can be described thus: Inhibition of fluorescent labelled LBS2 DNA binding to human herpesvirus 8 C-terminal His-tagged LANA oligomerization deficient mutant DBD (1008 to 1146 residues) expressed in Escherichia coli BL21 (DE3) at 1 mM preincubated for 60 mins followed by fluorescent labelled LBS2 addition and measured after 90 mins by fluorescence polarization assay relative to control. The conditions noted are these: Human gammaherpesvirus 8. In a few lines: as §3

Assay [9] has as its target T1, ORF 73. The assay can be described thus: Binding affinity to human herpesvirus human herpesvirus 8 C-terminal His-tagged LANA oligomerization deficient mutant DBD (1008 to 1146 residues) expressed in Escherichia coli BL21 (DE3) by microscale thermophoresis assay. The arrangement: species or system Human gammaherpesvirus 8. In a few lines: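 His-tagged LANA DBD mutant labelled with a RED-tris NTA His-tag dye, used at 50 nM. Ligand titrated in a dose-response series starting at 1 mM. Buffer was 10 mM HEPES, 150 mM NaCl, 2 mM DTT, 0.005% Tween20 with 5% DMSO. KD derived from thermophoresis.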
Background: In MST a laser heats a spot of the sample, and binding alters the fluorescence response.

The target in assay [10] is T1, ORF 73. The assay can be described thus: Inhibition of 5'-Dy682-labelled LBS1 DNA binding to human herpesvirus 8 C-terminal His-tagged LANA oligomerization deficient mutant DBD (1008 to 1146 residues) expressed in Escherichia coli BL21 (DE3) preincubated for 1 hr followed by 5'-Dy682-labelled LBS1 DNA addition and measured after 30 mins by electrophoretic mobility shift assay. The arrangement: species or system Human gammaherpesvirus 8. In a few lines: as §2

Assay [11] is described as follows: Inhibition of 5'-Dy682-labelled LBS1 DNA binding to GST-tagged LANA C-terminal domain (934 to 1162 residues) preincubated for 1 hr followed by 5'-Dy682-labelled LBS1 DNA addition and measured after 30 mins by electrophoretic mobility shift assay. The arrangement: species or system Human gammaherpesvirus 8. The gist of the method: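 Dose-dependent native-gel EMSA used Dy-682-labelled LBS1 probe with wild-type LANA CTD (aa934-1162). Protein was incubated with compound for 1 h at RT in the dark. IC50 was calculated from band intensities.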

Assay [12] has as its system ORF 73 (Human herpesvirus 8), O40947 [UNDEFINED MUTATION]. The assay can be described thus: Binding affinity to human herpesvirus 8 C-terminal His-tagged LANA oligomerization deficient mutant DBD (1008 to 1146 residues) expressed in Escherichia coli BL21 (DE3) at 1 mM by STD-NMR analysis. The conditions noted are these: Human gammaherpesvirus 8. The gist of the method: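 STD NMR at 298 K, 500 MHz. Ligand at 1 mM final (40-fold excess) over LANA DBD mutant at 25 µM final. On-resonance irradiation at 0 ppm, off-resonance at -40 ppm. STD effect (I/I0) calculated per ligand proton. A free-compound control spectrum was recorded to check for artefacts.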

The subject of assay [13] is Human gammaherpesvirus 8. The assay can be described thus: Binding affinity to wild-type human herpesvirus 8 GST-tagged LANA C-terminal domain (934 to 1162 residues) assessed as change in melting temperature at 500 uM by differential scanning fluorimetry. The gist of the method: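 Thermal shift (DSF) used wild-type LANA C-terminal domain (aa934-1162) at 20 µM final and compound at 500 µM final. Buffer was 10 mM PBS pH 7.4, 5% DMSO, 0.05% Tween20. Melting was run in a real-time PCR instrument, and the change in denaturation temperature (TM) was recorded.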

Assay [14] has as its system Human gammaherpesvirus 8. The assay can be described thus: Binding affinity to wild-type human herpesvirus 8 His-tagged LANA C-terminal domain (934 to 1162 residues) at 500 uM by surface plasmon resonance analysis.

SMILES strings stand for the structures. Active and inactive are the calls of the source. The calls are words filed in the database; no cut-off is given here.

What is called IC50 is the concentration that inhibits the measured activity by half. A word on the inhibition: it is the drop in the measured response relative to a control, in per cent. For orientation: Kd means the concentration at which binding is half-saturated. The low end stands for a tighter complex, the high end for a looser complex. For orientation: ΔTm means the shift of the melting midpoint relative to a reference.

As for `Nc1cccc(-c2cn(-c3ccc(C(=O)O)cc3)nn2)c1`, the IC50 amounted to 109 µM at ORF 73 [1], 136 µM at ORF 73 [2] and 106 µM on ORF 73 [3]. Further, the inhibition result in [4] and in assay [5] was “inactive” throughout. Besides, the result in assay [6] was inactive.
With `O=C(O)c1ccc(-n2cc(C3(O)CCCC3)nn2)cc1`, the IC50 came to 159 µM on ORF 73 [1], 104 µM at ORF 73 [2] and 39 µM at ORF 73 [3]. Also, the inhibition result in assay [4] and in assay [5] was “inactive” throughout. Also, the result in assay [6] was inactive.
In turn, `COc1ccc(-c2cn(-c3ccc(C(=O)O)cc3)nn2)cc1` came in with an inhibition in assay [7] of 20%. Further, the result in assay [6] was inactive.
As to `Nc1ccc(-c2cn(-c3ccc(C(=O)O)cc3)nn2)cc1`, the values for the IC50 on ORF 73 [1], on ORF 73 [2] and at ORF 73 [3] were 14 µM, 19 µM and 12 µM, respectively. Also, the inhibition result in assay [4] and in assay [5] was “Active” throughout. Besides, the outcome in assay [6] was inactive.
For `Nc1ccccc1-n1cc(-c2ccc(C(=O)O)cc2)nn1`, the values for the IC50 at ORF 73 [1], at ORF 73 [2] and at ORF 73 [3] were 18 µM, 25 µM and 26 µM, respectively. The inhibition entry in [4] and in assay [5] was “Active” throughout. The result in assay [6] was inactive.
In the case of `O=C(O)c1ccccc1-n1ccnc1`, at ORF 73 [1], the IC50 was found to be 333 µM. In [8], this molecule yielded an inhibition of 50%.
In the case of `O=C(O)c1ccc(-c2cn(-c3cccnc3)nn2)cc1`, the IC50 on ORF 73 [1] is 17 µM; at ORF 73 [2], 20 µM; at ORF 73 [3], 19 µM; on ORF 73 [10], 426 µM; in [11] it was 435 µM. For the same molecule, the inhibition result in assay [4] and in assay [5] was “Active” each time. The same molecule gave a Kd at ORF 73 [9] of 23 µM. Moreover, in assay [6], the result was inactive. Further, the result in [12] was Active.
In the case of `Nc1ccccc1-c1cn(-c2ccc(C(=O)O)cc2)nn1`, the results for the IC50 at ORF 73 [1], on ORF 73 [2] and at ORF 73 [3] were 28 µM, 25 µM and 26 µM, respectively. The inhibition entry in [4] and in assay [5] was “Active” each time. The result in assay [6] was inactive.
In turn, `O=C(O)c1cccc(-n2cc(-c3ccccc3)nn2)c1` came in with an inhibition in assay [8] of 43%. In addition, the outcome in [6] was inactive.
In turn, `O=C(O)c1ccccc1-n1ccnn1` came in with an inhibition in [8] of 12%. In addition, in assay [6], the result was inactive.
On the same counts, the results for `Nc1ccc(-n2ccnc2)cc1` are “inactive” and “inactive”.
For `O=C(O)c1ccc(-n2ccnc2)cc1`, in that order: 13% and “inactive”.
`O=C(O)c1ccccc1-n1cc(-c2ccccc2)nn1`: the inhibition in assay [8] stood at 13%. In addition, in assay [6], the outcome was inactive.
With `Nc1ccccc1-n1ccnc1`, in the assay on Human gammaherpesvirus 8 [13], the ΔTm was -1.8 °C. The inhibition in [8] was 25%. For the same molecule, the result in [6] was inactive. The molecule further registered an Activity in the assay on Human gammaherpesvirus 8 [14] of 15.7 RU.
In the case of `Nc1cccc(-n2ccnc2)c1`, the inhibition entry in [8] was “inactive”. The outcome in [6] was inactive.
